Source: PubChem BioAssay (several laboratories)
Rows were chosen to be rich in hits. Some 2.2% of all compounds tested hit in one or more screens of this group.
DNA FID counter: displaces DNA intercalator in HCV helicase counter-screen | AID 1845 | inhibition, % at 7.9 µM | actives 0.17% (n = 290,000) | DNA fluorescent intercalator displacement, fluorescence; in the data active means inhibition above about 37%;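 further: 0% = vehicle and 100% = reference compound; higher means more ethidium bromide displaced from hairpin DNA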
DAGLB inhibitor: diacylglycerol lipase beta (human) inhibition; HEK293T DAGLB membrane lysate, EnzChek fluorogenic substrate; Q8NCG7; inhibition, % at 5.17 µM; actives 0.059% (n = 340,000); AID 504411; in the data active means inhibition above about 34%;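 further: 0% = enzyme with vehicle and 100% = wells lacking enzyme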
Target sequence (Q8NCG7 whole entry, looked up): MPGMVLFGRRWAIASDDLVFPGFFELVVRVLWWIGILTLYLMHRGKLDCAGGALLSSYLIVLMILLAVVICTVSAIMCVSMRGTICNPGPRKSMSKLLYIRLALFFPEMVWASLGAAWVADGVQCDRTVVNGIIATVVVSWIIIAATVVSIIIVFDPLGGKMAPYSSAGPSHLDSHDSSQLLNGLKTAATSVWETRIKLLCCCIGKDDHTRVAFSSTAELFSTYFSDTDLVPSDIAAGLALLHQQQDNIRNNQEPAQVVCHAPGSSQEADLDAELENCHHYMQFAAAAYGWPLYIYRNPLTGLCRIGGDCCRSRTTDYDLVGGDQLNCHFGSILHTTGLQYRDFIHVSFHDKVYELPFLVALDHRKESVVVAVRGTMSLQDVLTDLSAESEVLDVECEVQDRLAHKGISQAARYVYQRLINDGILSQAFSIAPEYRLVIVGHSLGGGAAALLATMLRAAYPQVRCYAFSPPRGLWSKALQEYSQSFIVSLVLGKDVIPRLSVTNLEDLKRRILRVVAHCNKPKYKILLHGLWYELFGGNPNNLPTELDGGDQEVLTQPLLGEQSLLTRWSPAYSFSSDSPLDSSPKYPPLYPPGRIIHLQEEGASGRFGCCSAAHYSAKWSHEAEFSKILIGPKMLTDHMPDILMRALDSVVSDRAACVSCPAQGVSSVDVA
GPR7 antag: antagonists of human GPR7 (neuropeptides B/W receptor 1); P48145; GPR7-expressing cells, fluorescence antagonist assay; inhibition, % at 4.4 µM; actives 1.1% (n = 290,000); AID 1861; in the data active means inhibition above about 16%, passing the limit was not always enough;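 further: cells stimulated with the agonist NPW; 0% = agonist with vehicle and 100% = vehicle without agonist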
GRK2 inh: inhibitors of human GRK2 displacing RNA aptamer; P25098; bead flow cytometry, FAM-aptamer displacement from GRK2; inhibition of aptamer binding, % at 10 µM; actives 0.59% (n = 330,000);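 active means inhibition of aptamer binding above 40%, roughly 3 SD of noise, on plates passing a quality check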;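 further: median bead fluorescence of bound FAM aptamer so fluorescent compounds give negative values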
HCV core dimer: blocks dimerization of HCV core protein; AID 1899; TR-FRET GST/Flag-core106 dimerization, 1536-well; inhibition, % at 5 µM; actives 0.33% (n = 300,000);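 active means inhibition above the mean of all tested compounds plus 3 SD, set per screening campaign, cut at about 45% in these data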
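System – GST-tagged and Flag-tagged HCV core protein residues 1-106 · Repeats – one well for each compound · Technique – TR-FRET 671 and 617 nm emission · Doses – one concentration, 5 µM, in 0.5% DMSO · Times – 4 h, 22.5 °C incubation · Also added – Eu donor and XL665 acceptor anti-tag antibodies · Measure – percent inhibition of core106 dimerization signal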
NS3 helicase inh: inhibitors of Hepatitis C virus NS3 helicase; AID 1800; NS3 helicase DNA unwinding, Cy5 molecular beacon fluorescence; inhibition, % at 10.9 µM; actives 0.56% (n = 290,000);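 active means inhibition above the mean of all tested compounds plus 3 SD, set per campaign, cut at about 35% in these data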;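 further: 0% = DMSO wells and 100% = thioflavine S control wells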
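Measured by: Cy5 fluorescence, 0 and 60 min reads / Assay system: NS3 helicase fragment of HCV / Control set: low DMSO, high thioflavine S at 110 µM / Times: 1 h reaction at 25 °C, ATP-initiated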
GRK2 CP1: confirmation of human GRK2 inhibitors displacing RNA aptamer | bead-bound GRK2, FAM-aptamer displacement, flow cytometry | aptamer displacement, % at 10 µM | actives 4% (n = 2,000) | shares compounds with GRK2 inh;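 active means aptamer displacement above 40%, near three times the noise of non-fluorescent compounds, on plates passing quality checks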;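 further: negative values mostly reflect intrinsic compound fluorescence rather than true enhancement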
FAM quench CP1: quenches fluorescent RNA aptamer, GRK2 hit artifact; shares compounds with GRK2 inh; 2,000 tested, under 10 active; fluorescence response (% of DMSO), % at 10 µM; Carboxyfluorescein RNA aptamer on beads, flow cytometry quenching; stronger effect = lower value;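 active means compounds that quench the bead-bound fluorescent RNA probe, cutting fluorescence to under half of the solvent control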;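 further: counterscreen run without GRK2 so only probe quenching by compound is measured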
GRK2 CP2: human GRK2 inhibition confirmation, cherry pick 2; shares compounds with GRK2 inh; 360 tested, under 10 active; bead-bound GRK2, FAM-aptamer displacement, flow cytometry; inhibition of aptamer binding, % at 10 µM;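 active means inhibition of aptamer binding above 40%, about triple the noise seen with nonglowing compounds, on plates passing quality control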;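 further: negative values mostly come from compounds that fluoresce themselves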
FAM quench CP2: aptamer fluorescence quenching in GRK2 counter-screen; fluorescence response vs DMSO, % at 10 µM; shares compounds with GRK2 inh; 360 tested, under 10 active; carboxyfluorescein RNA aptamer beads, flow cytometry quenching; stronger effect = lower value; AID 588494;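 active means response vs DMSO under 50%, meaning signal dropped by over half, treated as fluorescence quencher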;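 further: labelled aptamer on streptavidin beads without GRK2 as a quench counter-screen; 100% = bead fluorescence of DMSO wells and lower means quenching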
Starred values were filed as active, the others as inactive; x = no result shown.

SMILES | DNA FID counter | DAGLB inhibitor | GPR7 antag | GRK2 inh | HCV core dimer | NS3 helicase inh | GRK2 CP1 | FAM quench CP1 | others
CCC1(C(=O)NC(=Nc2ccccc2)Nc2ccccc2)CCOC1=O (centres undefined) | x | -0.3 | x | x | x | x | x | x
CN(C)CCCn1c2c(c(SCC(=O)Nc3cccc4ccccc34)nc1=O)CCCC2 | x | -1.1 | x | 0.0 | 4.4 | x | x | x
Cc1ccccc1C(=O)c1cccn1CC(=O)NCCCN1CCCCC1 | 5.1 | -2.1 | -12.4 | 0.0 | -1.6 | -2.5 | x | x
CC(C(=O)N(C)C1CCS(=O)(=O)C1)N1C(=O)/C(=C/c2ccc(F)cc2)SC1=S (centres undefined) | -64.9 | 2.4 | -0.5 | 4.0 | -2.5 | 10.4 | x | x
O=C(Nc1ccc(F)cc1)N1CCN(c2ncccn2)CC1 | -9.9 | -1.8 | -2.7 | 94.0* | -11.2 | -5.9 | -1.9 | 98.1
O=C(NNC(=S)Nc1ccccc1C(F)(F)F)c1ccc(Br)o1 | -8.0 | 2.2 | -16.1 | 42.0* | 4.8 | -16.0 | 1.9 | 101.1
CC1C(=O)N2CCCc3cc(S(=O)(=O)N(C)CCC#N)cc1c32 (centres undefined) | -3.6 | 2.4 | 2.3 | 3.0 | -7.1 | 6.6 | x | x
COc1ccc(C(=O)CCC(=O)N2CCN(c3cc(C)ccc3C)CC2)cc1 | -47.4 | -0.9 | -10.4 | 87.0* | -9.6 | -5.2 | 0.7 | 98.8
Cc1cn([C@H]2C[C@H](O)[C@@H](CNCc3ccc(Oc4cc(-n5cccn5)ncn4)cc3)O2)c(=O)[nH]c1=O | x | -2.4 | x | x | x | x | x | x
CCN(CC(=O)Nc1ccc(OC)cc1)C(=O)COc1cccc2c1OC(C)(C)C2 | x | -3.3 | x | 0.0 | 2.0 | x | x | x
O=C(Nc1ccccc1N1CCCCC1)c1ccco1 | -15.8 | -8.1 | -14.5 | 49.0* | -3.5 | 1.5 | 0.9 | 104.4
Cc1oc(-c2ccccc2F)nc1CN1CCC(C(=O)NC2CCCc3ccccc32)CC1 (centres undefined) | 12.9 | -0.2 | -7.0 | 0.0 | 16.4 | 0.6 | -1.5 | 94.0
COc1ccc(NC(=O)CCS(=O)(=O)c2cccc3nonc23)cc1 | 0.2 | -1.6 | -1.3 | 1.0 | 3.9 | 5.7 | x | x
O=C(Nc1cccc(O)c1)c1cc(-c2cccs2)on1 | -4.3 | 0.1 | 1.1 | 1.0 | -1.2 | -4.8 | x | x
Cc1nn(-c2ccc(Cl)c(Cl)c2)c(=O)c2ccccc12 | 1.2 | -2.1 | -9.5 | 1.0 | -1.9 | -4.7 | x | x
CN(C(=O)c1ccc(N2CCCCC2)c([N+](=O)[O-])c1)C1CCS(=O)(=O)C1 (centres undefined) | x | 3.2 | x | 21.0 | x | x | -3.1 | 104.8
COc1ccc(NC(=O)CSc2nncn2C)c([N+](=O)[O-])c1 | -0.5 | -3.2 | -3.0 | 51.0* | 3.0 | -2.9 | -1.1 | 104.2
Cc1ccc(S(=O)(=O)N2C[C@@H](C)[C@]3(C2)[C@H](O)[C@H](OC(=O)Nc2c(C)noc2C)C[C@H]2C(=O)N(c4ccccc4)C(=O)[C@H]23)cc1 | x | 0.1 | x | x | x | x | x | x
CCN(CCCNC(=O)Cn1ncc2c(=O)oc3ccccc3c21)c1cccc(C)c1 | -4.2 | -0.7 | -0.4 | 74.0* | 24.1 | -9.0 | 1.3 | 96.3
CCc1c(C(=O)OCc2ccccc2)[nH]c(C)c1C | -14.7 | -7.8 | -23.4 | 93.0* | -2.4 | -2.7 | -2.5 | 96.7
CC1=C(C)CC(C(=O)NC2CCN(C(C)C)CC2)C(C(=O)O)C1 (centres undefined) | -0.4 | -0.3 | 8.0 | 6.0 | -0.2 | 9.8 | x | x
CCN1CCCC1Cn1cnc2c([nH]c3ccc(Cl)cc32)c1=O (centres undefined) | 10.4 | -2.1 | 2.4 | 92.0* | 1.9 | -8.9 | -0.6 | 102.1
O=c1c2ccccc2nc2n1CCc1c-2[nH]c2ccccc12 | x | -1.8 | x | 19.0 | -4.9 | x | 3.2 | 95.3
O=C(Nc1ccc2c(c1)[C@H]1C[C@@H](CC(=O)N3CCOCC3)O[C@@H](CO)[C@H]1O2)C1CCOCC1 | x | -0.2 | x | x | x | x | x | x
Cc1cccc(NC(=O)CCS(=O)(=O)c2cccc3nsnc23)c1C | 0.6 | -0.8 | -0.6 | 3.0 | -1.1 | 8.8 | x | x | GRK2 CP2=13.3;FAM quench CP2=101.0
SMILES | DNA FID counter | DAGLB inhibitor | GPR7 antag | GRK2 inh | HCV core dimer | NS3 helicase inh | GRK2 CP1 | FAM quench CP1 | others
CN(Cc1ccccc1C#N)S(=O)(=O)c1cccs1 | 0.0 | 1.6 | -13.0 | 0.0 | 3.1 | -6.6 | x | x
COCCCNc1nc(N)c([N+](=O)[O-])c(Nc2cc(OC)ccc2OC)n1 | -2.1 | x | -13.2 | 0.0 | 3.3 | -11.6 | x | x
Oc1ccc(C[C@H]2CNC(=S)N2CC2CCCN2C[C@H](Cc2ccccc2)N2C[C@H](Cc3ccc(O)cc3)N(CC3CCCCCC3)C2=S)cc1 (some centres undefined) | x | -2.0 | x | x | x | x | x | x
Cn1cnnc1SCC(=O)Nc1ccccc1Oc1ccccc1 | -2.8 | -0.6 | 7.5 | 50.0* | -3.5 | 10.8 | 1.4 | 94.3
CC(C)C1C(=O)N(Cc2cn(CCC3OCCCO3)nn2)CCS(=O)(=O)N1Cc1ccc(-c2ccc(Cl)c(Cl)c2)cc1 (centres undefined) | x | -0.9 | x | x | x | x | x | x
O=C1CCC(C2CCc3cc(O)ccc3C2)C1 (centres undefined) | x | -3.2 | x | x | x | x | x | x
COC(=O)C1=C(C)N=C2SC(C#N)=C(N)N2C1c1ccc(OCc2ccccc2)cc1 (centres undefined) | -10.7 | 1.2 | -7.2 | 0.0 | 14.1 | -6.2 | x | x
c1ccc(CNc2nc(-c3ccccc3)nc3ccccc23)cc1 | 7.6 | -2.6 | -22.4 | 13.0 | 10.9 | -12.8 | x | x
O=C(Nc1nc(-c2ccccc2)cs1)C1CCCO1 (centres undefined) | -9.6 | -3.4 | 12.1 | 0.0 | -0.8 | 11.0 | x | x
CCSc1nc2sc3c(c2c(=O)n1CC)CCC3 | -21.9 | -13.6 | -18.5 | 3.0 | x | -7.1 | x | x | GRK2 CP2=16.1;FAM quench CP2=99.0
Cc1nn(-c2ccc(Cl)cc2)c(=O)c2ccccc12 | -3.1 | -3.1 | 0.8 | 96.0* | -0.5 | 3.7 | 1.6 | 97.1
CCC(=O)Nc1cccc(C2=NOC3(C2)C[C@H](C(N)=O)N(C(=O)Cc2ccc([N+](=O)[O-])cc2)C3)c1 (some centres undefined) | x | -1.5 | x | 3.0 | -1.9 | x | x | x | GRK2 CP2=6.0;FAM quench CP2=97.0
O=[N+]([O-])c1ccc2nc(-c3ccc(Cl)cc3)n(OCc3ccccc3)c2c1 | 3.0 | -0.6 | 3.7 | 0.0 | 2.5 | 7.3 | x | x
CCOc1ccc(Oc2ccc(NC(=O)[C@@H](NC(N)=O)[C@@H](C)CC)cc2)cc1 | -4.0 | -0.9 | -8.6 | 96.0* | 6.5 | -7.1 | 5.8 | 98.4
Cc1c(C)n(Cc2ccccc2)c2ccc(C(=O)OCCCN(C)C)cc12 | 18.7 | 0.6 | 9.0 | 0.0 | -3.6 | -67.5 | x | x
